Assay results: ChEMBL document CHEMBL1687709 (Antimicrob Agents Chemother, 2008)

What was measured:
Format in all cases: ADME, organism-based
[1] = Cmax in HIV-infected patient at 480 mg/m2, po administered every 12 hrs for 6 weeks co-administered with 120 mg/m2 of ritonavir and saquinavir; parameters: route oral; conditions: human, in vivo
Procedure, shortened: (§1)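 Step 2 SQV 750 mg/m2 q12h was added by week 4 when LPV IQ was <15. A second 12-h intensive PK study ran after 2 weeks of SQV plus LPV/r (week 6), with plasma predose and at 1, 2, 3, 6 and 12 h. HPLC-UV at 212 nm (LPV 0.100–40, SQV 0.050–20 μg/ml). Noncompartmental AUC, Cmax, Tmax and C12h.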

[2] = Plasma concentration in HIV-infected patient at 480 mg/m2, po administered every 12 hrs for 6 weeks co-administered with 120 mg/m2 of ritonavir and saquinavir measured 12 hrs after last dose; conditions: human; procedure, shortened: as §1
[3] = Tmax in HIV-infected patient at 480 mg/m2, po administered every 12 hrs for 6 weeks co-administered with 120 mg/m2 of ritonavir and saquinavir; conditions: human, in vivo; procedure, shortened: as §1
[4] = AUC in HIV-infected patient at 480 mg/m2, po administered every 12 hrs for 6 weeks co-administered with 120 mg/m2 of ritonavir and saquinavir; conditions: human, plasma; procedure, shortened: as §1
[5] = AUC in HIV-infected patient at 400 mg/m2, po administered every 12 hrs for 2 weeks co-administered with 120 mg/m2 of ritonavir; conditions: human, plasma, in the assay text read “100 mg/m2 of ritonavir” for “120 mg/m2 of ritonavir”
Procedure, shortened: (§2)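 Treatment-experienced HIV-infected children and adolescents. Without NNRTI: LPV/r 400/100 mg/m2 q12h. With NNRTI: 480/120 mg/m2 q12h. Given as gel capsule or liquid. After 2 weeks, a 12-h intensive PK study followed an observed dose, no standardized meal. Plasma (EDTA) was drawn predose and at 1, 2, 3, 6 and 12 h. LPV was measured by HPLC-UV at 212 nm (range 0.100–40 μg/ml). Noncompartmental AUC, Cmax, Tmax, C12h and CL/F.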

[6] = Tmax in HIV-infected patient at 400 mg/m2, po administered every 12 hrs for 2 weeks co-administered with 120 mg/m2 of ritonavir; conditions: human, in vivo, in the assay text read “100 mg/m2 of ritonavir” for “120 mg/m2 of ritonavir”; procedure, shortened: as §2
[7] = Cmax in HIV-infected patient at 400 mg/m2, po administered every 12 hrs for 2 weeks co-administered with 120 mg/m2 of ritonavir; parameters: route oral; conditions: human, in vivo, in the assay text read “100 mg/m2 of ritonavir” for “120 mg/m2 of ritonavir”; procedure, shortened: as §2
[8] = Plasma concentration in HIV-infected patient at 400 mg/m2, po administered every 12 hrs for 2 weeks co-administered with 120 mg/m2 of ritonavir measured 12 hrs after last dose; conditions: human, in the assay text read “100 mg/m2 of ritonavir” for “120 mg/m2 of ritonavir”; procedure, shortened: as §2
[9] = Clearance in HIV-infected patient at 400 mg/m2, po administered every 12 hrs for 2 weeks co-administered with 120 mg/m2 of ritonavir; conditions: human, in vivo, in the assay text read “100 mg/m2 of ritonavir” for “120 mg/m2 of ritonavir”; procedure, shortened: as §2

| Structure (SMILES) | Cmax [1] | concentration at 12 h [2] | Tmax [3] | AUC [4] | AUC [5] | Tmax [6] | Cmax [7] | concentration at 12 h [8] | CL/F [9] |
| --- | --- | --- | --- | --- | --- | --- | --- | --- | --- |
| CC(C)(C)NC(=O)[C@@H]1C[C@@H]2CCCC[C@@H]2CN1C[C@@H](O)[C@H](Cc1ccccc1)NC(=O)[C@H](CC(N)=O)NC(=O)c1ccc2ccccc2n1 | 3600 ng/mL | 1820 ng/mL | 3 h | 33700 ng·h/mL | – | – | – | – | – |
| Cc1cccc(C)c1OCC(=O)N[C@@H](Cc1ccccc1)[C@@H](O)C[C@H](Cc1ccccc1)NC(=O)[C@H](C(C)C)N1CCCNC1=O [LOPINAVIR] | – | – | – | – | 157000 ng·h/mL | 3 h | 17200 ng/mL | 8800 ng/mL | 43 mL/min |
